# Measurements taken from publication PMC11913021 (Journal of Medicinal Chemistry, 2024).
# Key:
# [1] = biological target: T1, L425A mutant PLD1 (Homo sapiens, UniProt Q13393, L425A); test: PLD activity assay in L425A mutant PLD1-transfected cells; assay type: cell-based
# T1 sequence (Q13393 1-1036 isoform Q13393-2 L425A): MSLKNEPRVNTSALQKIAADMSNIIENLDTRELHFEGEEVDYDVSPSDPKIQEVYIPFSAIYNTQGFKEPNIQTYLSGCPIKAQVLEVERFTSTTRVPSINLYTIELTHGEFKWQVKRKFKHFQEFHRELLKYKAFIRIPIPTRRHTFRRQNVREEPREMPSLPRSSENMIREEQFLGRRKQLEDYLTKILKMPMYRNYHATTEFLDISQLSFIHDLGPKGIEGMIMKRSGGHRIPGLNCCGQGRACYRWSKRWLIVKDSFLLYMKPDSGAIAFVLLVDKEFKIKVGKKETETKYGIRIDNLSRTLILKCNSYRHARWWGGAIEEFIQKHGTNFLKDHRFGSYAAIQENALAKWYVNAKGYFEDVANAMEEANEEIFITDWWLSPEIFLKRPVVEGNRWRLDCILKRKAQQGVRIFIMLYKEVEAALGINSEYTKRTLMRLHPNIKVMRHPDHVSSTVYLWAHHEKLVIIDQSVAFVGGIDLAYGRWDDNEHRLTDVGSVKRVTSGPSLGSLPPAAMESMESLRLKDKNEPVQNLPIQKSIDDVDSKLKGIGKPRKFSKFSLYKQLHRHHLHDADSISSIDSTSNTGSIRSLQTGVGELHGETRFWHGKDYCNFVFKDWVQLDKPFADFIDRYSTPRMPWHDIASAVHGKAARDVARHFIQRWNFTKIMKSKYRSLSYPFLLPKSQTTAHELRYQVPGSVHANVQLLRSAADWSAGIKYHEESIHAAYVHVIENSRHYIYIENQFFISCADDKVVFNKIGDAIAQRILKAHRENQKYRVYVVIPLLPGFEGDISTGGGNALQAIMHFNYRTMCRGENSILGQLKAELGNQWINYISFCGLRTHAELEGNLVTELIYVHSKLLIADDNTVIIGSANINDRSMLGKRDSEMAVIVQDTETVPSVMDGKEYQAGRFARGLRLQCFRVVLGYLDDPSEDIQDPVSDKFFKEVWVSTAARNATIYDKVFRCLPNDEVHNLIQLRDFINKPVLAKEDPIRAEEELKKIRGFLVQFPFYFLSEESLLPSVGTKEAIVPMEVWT
# [2] = test system: EGFR-RAS-mediated signaling pathways; test: Immunoblot of RAS downstream molecules in EGF-stimulated A549 cells; assay type: cell-based
# How it was run: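 Lysates made in passive buffer with protease and phosphatase inhibitor cocktail, boiled 5 min, then separated by SDS-PAGE and transferred to PVDF. Membranes blocked in TBS-T with 5% BSA and probed overnight at 4 °C for phospho- and total Akt, ERK and IκBα. HRP-conjugated secondary antibodies and chemiluminescence were used for detection.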
substance,measurement,setting,value
"N-(3,5-Bis(trifluoromethyl)phenyl)-3-(1H-indol-3-yl)propanamide [3r]",PLD activity,[1],significantly suppressed
same,"phospho-Akt, phospho-ERK, and phospho-IkBα levels",[2],markedly reduced
